Measured values reported in ChEMBL document CHEMBL1125064, “Synthesis and antiviral activity of (S)-9-[4-hydroxy-3-(phosphonomethoxy)butyl]guanine” (1990).
In brackets after ≈: the same amount, converted by molar mass.

How the values were obtained:
Type in all cases: functional
Human betaherpesvirus 5 [1] = test: Antiviral activity against herpesvirus HCMV in AD-169 strain in tissue culture.; conditions: read-out: ID50 (the source's name)
Summary of the method: (§1)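 HCMV strain AD-169 plaque-reduction assay in MRC-5 cells (human lung fibroblasts); ID50 reported in µg/mL.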

Human alphaherpesvirus 2 [2] = test: Antiviral activity against herpesvirus HSV-2 in G strain in tissue culture.; conditions: read-out: ID50 (the source's name)
Summary of the method: (§2)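 HSV-1 strain BWS or HSV-2 strain G plaque-reduction assay in Vero cells; ID50 reported in µg/mL.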

Human alphaherpesvirus 1 [3] = test: Antiviral activity against herpesvirus HSV-1 in BWS strain in tissue culture.; conditions: read-out: ID50 (the source's name); summary of the method: as §2
[4] = Antiviral activity against herpesvirus […] cells in tissue culture.; conditions: Homo sapiens; read-out: ID50 (the source's name)
Vero [5] = test: Antiviral activity against herpesvirus vero cells in tissue culture.; conditions: Chlorocebus sabaeus, read-out: ID50 (the source's name)
Human alphaherpesvirus 2 [6] = test: Antiviral activity against herpesvirus HSV-2 in G strain in tissue culture in Vero cells; conditions: Human alphaherpesvirus 2, Vero; read-out: ID50 (the source's name); summary of the method: as §2
Human betaherpesvirus 5 [7] = test: Antiviral activity against herpesvirus HCMV in AD-169 strain in […] cells; conditions: read-out: ID50 (the source's name); summary of the method: as §1
[8] = Antiviral activity against herpesvirus […] cells in tissue culture; conditions: Homo sapiens; read-out: ID50 (the source's name)
Vero [9] = test: Antiviral activity against herpesvirus vero cells in tissue culture; conditions: Chlorocebus sabaeus, read-out: ID50 (the source's name)
Human alphaherpesvirus 1 [10] = test: Antiviral activity against herpesvirus HSV-1 in BWS strain in Vero cells; conditions: Human alphaherpesvirus 1, Vero; read-out: ID50 (the source's name); summary of the method: as §2

Compound	IC50 (Human betaherpesvirus 5 [1]) [µg/mL]	IC50 (Human alphaherpesvirus 2 [2]) [µg/mL]	IC50 (Human alphaherpesvirus 1 [3]) [µg/mL]	IC50 [4] [µg/mL]	IC50 (Vero [5]) [µg/mL]	IC50 (Human alphaherpesvirus 2 [6]) [µg/mL]	IC50 (Human betaherpesvirus 5 [7]) [µg/mL]	IC50 [8] [µg/mL]	IC50 (Vero [9]) [µg/mL]	IC50 (Human alphaherpesvirus 1 [10]) [µg/mL]
Nc1nc2c(ncn2COC(CO)CO)c(=O)[nH]1 [GANCICLOVIR]	5 (≈ 19.6 µM)	1.6 (≈ 6.27 µM)	0.2 (≈ 0.784 µM)	> 100	> 100					
Nc1ccn(CC[C@@H](CO)OCP(=O)(O)O)c(=O)n1						> 100	> 100	> 100	> 100	> 100
Nc1ncnc2c1ncn2CC[C@@H](CO)OCP(=O)(O)O						> 100	> 100	> 100	> 100	> 100
Nc1nc(O)c2ncn(CC[C@@H](CO)OCP(=O)(O)O)c2n1						97 (≈ 291 µM)	1 (≈ 3 µM)	10 (≈ 30 µM)	> 100	> 100
